A selection: hits, their analogues and other compounds. The true share with any hit is near 5.8%.
Pf Dd2 inh: P. falciparum Dd2 growth inhibitors, primary screen, SYBR Green fluorescence, single dose replicates. activity change, % at 10 µM. 72 h; hits give low values. AID 1159554, 2015. 2.3% of 94,000 active; in the data active = activity change below about -80%
IDH1 mut inh: inhibitors of IDH1 R132H reductase, primary screen, biochemical, plate reader, single point. inhibition, % at 10 µM. AID 624101, 2012. 0.18% of 70,000 active. diaphorase/resazurin fluorescence, 60 min; in the data active = inhibition above about 34%;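 note: 0% = DMSO and 100% = no enzyme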
GASC1 inh: inhibitors of GASC-1 (KDM4C) histone demethylase, primary screen, biochemical, single concentration HTS. GST-KDM4C 2-372, H3K9me3 peptide, LANCE TR-FRET. inhibition, % at 12.5 µM. 0.15% of 96,000 active;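 active = mean replicate inhibition above about 25%, with at least 55% of replicates also reaching it, limit read from the data, passing the limit was not always enough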
Target sequence (Q9H3R0 2-372 limits assumed): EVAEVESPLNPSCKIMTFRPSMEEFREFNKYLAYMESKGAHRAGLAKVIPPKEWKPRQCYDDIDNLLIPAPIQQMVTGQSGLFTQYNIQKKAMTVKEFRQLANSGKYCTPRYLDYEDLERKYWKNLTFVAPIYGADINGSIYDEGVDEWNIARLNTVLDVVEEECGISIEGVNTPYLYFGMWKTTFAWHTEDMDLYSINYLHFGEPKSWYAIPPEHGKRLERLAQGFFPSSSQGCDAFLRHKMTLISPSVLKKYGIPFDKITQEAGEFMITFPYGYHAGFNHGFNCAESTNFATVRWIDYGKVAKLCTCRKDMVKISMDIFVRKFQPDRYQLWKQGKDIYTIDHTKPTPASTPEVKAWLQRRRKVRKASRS
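Assay system: GST-GASC-1 enzyme fragment 2-372 | Amount: 10 nM enzyme | Medium: HEPES buffer, pH 7.5, plus ascorbate | Reagent: H3K9me3 peptide substrate, Fe(II), 2-oxoglutarate | Doses: Single-point compound screen | Incubation: 30 min demethylation and 1 h detection at room temperature | Measured by: LANCE TR-FRET, excitation 340 nm, emissions 618 and 671 nm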
T cruzi growth: T. cruzi intracellular proliferation inhibitors, primary screen, cell-based, beta-gal Tulahuen parasites, NIH3T3 host, luminescence; T. cruzi beta-gal in NIH3T3, GalScreen luminescence, 90 h; inhibition, % at 8.34 µM; 5.9% of 77,000 active;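 active = mean inhibition above about 93%, with at least 55% of replicates each passing it, limit read from the data, passing the limit was not always enough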
* marks the source's active call; other numbers are inactive results; . = no result given; ! = a repeat was not active.

SMILES	Pf Dd2 inh	IDH1 mut inh	GASC1 inh	T cruzi growth
CCCC#Cc1cnc2c(c1)C(=O)N([C@H](C)CO)C[C@@H](C)[C@H](CN(C)C(=O)Nc1cc(F)ccc1F)O2	-81.3*	-0.2	7.7	54.2
C[C@@H]1CCCCO[C@@H](CN(C)CC2CCCCC2)[C@H](C)CN([C@H](C)CO)C(=O)c2cc(NC(=O)Nc3cccc4ccccc34)ccc2O1	-89.3*	-3.1	-2.2	120.3
C[C@@H]1CCCCO[C@H](CN(C)S(=O)(=O)c2ccc(Cl)cc2)[C@@H](C)CN([C@@H](C)CO)C(=O)c2cc(NC(=O)c3ccccc3)ccc2O1	-82.6*	-0.3	-1.5	103.4
COc1ccc2c3c(n(C)c2c1)[C@@H](CO)NCC31CCN(Cc2ccc(-c3ccccn3)cc2)CC1	-88.3*	.	0.1	.
COc1ccccc1CN1C[C@@H](C)[C@H](OC)CN(C)C(=O)c2ccc(NC(=O)Nc3ccccc3OC)cc2OC[C@H]1C	-90.2*	0.6	1.1	27.7
COc1ccc(S(=O)(=O)Nc2ccc3c(c2)C(=O)N([C@H](C)CO)C[C@H](C)[C@@H](CN(C)S(=O)(=O)c2cccs2)OCCCC[C@H](C)O3)cc1	-37.8	.	11.4	41.5
C[C@H](CO)N1C[C@H](C)[C@@H](CN(C)Cc2ccc(C(=O)Nc3ccccc3N)cc2)Oc2ccc(NC(=O)Nc3ccc(C(F)(F)F)cc3)cc2C1=O	-90.1*	0.0	-0.7	-206.4
CCCNC(=O)[C@@H]1[C@@H](CO)[C@@H]2Cn3c(ccc(C4=CCCCC4)c3=O)[C@@H]2N1Cc1ccccc1F	-55.5	.	7.0	87.7
C[C@@H]1CN([C@@H](C)CO)C(=O)Cc2cc(NC(=O)Nc3ccccc3)ccc2O[C@H]1CN(C)Cc1ccc(Oc2ccccc2)cc1	-87.1*	1.2	1.2	72.3
C/C=C/c1ccc2c(c1)O[C@H](CN(C)Cc1ccc(F)cc1)[C@H](C)CN([C@@H](C)CO)S2(=O)=O	3.3	-0.3	-0.6	59.1
CC(C)NC(=O)Nc1cccc2c1O[C@@H](CN(C)CC1CCCCC1)[C@H](C)CN([C@@H](C)CO)C2=O	-80.7*	0.7	-2.1	.
CCCN(C)C[C@@H]1Oc2cc(-c3ccccc3)ccc2S(=O)(=O)N([C@H](C)CO)C[C@@H]1C	-21.4	-0.6	0.8	44.5
C[C@@H]1CN([C@H](C)CO)C(=O)c2cc(NC(=O)Cc3ccccc3)ccc2O[C@@H]1CN(C)Cc1ccc(C(=O)Nc2ccccc2N)cc1	-85.1*	.	1.9	73.5
C[C@H](CO)N1C[C@H](C)[C@@H](CN(C)Cc2ccc(-c3ccccc3)cc2)Oc2c(NC(=O)CCCCCC(=O)Nc3ccccc3N)cccc2C1=O	-86.7*	0.0	-1.4	.
COc1ccccc1NC(=O)N1C[C@H]2[C@@H](c3ccccc31)[C@@H](CO)N2CC1CCCC1	-10.2	.	0.4	54.1
CNC[C@H]1OCCCC[C@@H](C)Oc2ccc(NS(=O)(=O)c3ccc(Cl)cc3)cc2C(=O)N([C@H](C)CO)C[C@@H]1C	23.7	0.6	-1.2	39.6
Cc1cc(OCC(=O)Nc2ccccc2[N+](=O)[O-])ccc1Cl	.	0.4	.	.
CO[C@H]1CN(C)C(=O)c2ccc(NC(C)=O)cc2OC[C@H](C)N(CCC(F)(F)F)C[C@H]1C	-0.6	-0.4	0.2	-0.2
C[C@@H]1CCCCO[C@H](CN(C)S(=O)(=O)c2ccc(F)cc2)[C@@H](C)CN([C@@H](C)CO)C(=O)c2cc(NC(=O)c3ccccc3)ccc2O1	-84.2*	0.0	0.1	.
CCC(=O)N1[C@H](CO)[C@@H](c2ccccc2-c2cccc(C)c2)[C@@H]1C#N	-86.3*	.	-1.3	.
C[C@H]1CN([C@@H](C)CO)C(=O)c2cccc(NC(=O)c3ccncc3)c2O[C@@H]1CN(C)Cc1ccncc1	6.0	.	3.3	52.0
O=S(=O)(c1ccccc1)N1CCCCN2[C@@H](CO)[C@@H](c3ccc(C#Cc4ccccc4)cc3)[C@@H]2C1	-37.6	.	-2.0	69.9
C[C@@H]1CCCCO[C@@H](CN(C)CC2CC2)[C@H](C)CN([C@@H](C)CO)C(=O)c2cc(NC(=O)NC3CCCCC3)ccc2O1	-32.7	.	-0.7	2.1
CCCN(C)C[C@H]1OCCCC[C@@H](C)Oc2ccc(NS(=O)(=O)c3ccc(OC)cc3)cc2C(=O)N([C@@H](C)CO)C[C@H]1C	-87.9*	0.8	-0.7	36.9
Cc1ccc(S(=O)(=O)N(C)C[C@@H]2OCCCC[C@@H](C)Oc3ccc(NC(=O)c4ccccc4)cc3C(=O)N([C@H](C)CO)C[C@@H]2C)cc1	-74.4	.	-1.1	-14.1
SMILES	Pf Dd2 inh	IDH1 mut inh	GASC1 inh	T cruzi growth
CC(C)NC(=O)Nc1cccc2c1O[C@H](CN(C)S(C)(=O)=O)[C@H](C)CN([C@H](C)CO)C2=O	11.9	0.4	0.0	71.5
Cc1noc(C)c1NC(=O)N(C)C[C@H]1OCc2cn(nn2)CCCC(=O)N([C@H](C)CO)C[C@@H]1C	9.1	-0.5	.	-8.7
C[C@H](CO)N1C[C@H](C)[C@@H](CN(C)C(=O)Nc2ccccc2)Oc2ccc(NC(=O)Nc3ccc4c(c3)OCO4)cc2CC1=O	6.1	1.1	4.3	6.0
COc1ccc(S(=O)(=O)Nc2ccc3c(c2)C(=O)N([C@H](C)CO)C[C@@H](C)[C@H](CN(C)Cc2ccc(Cl)c(Cl)c2)OCCCC[C@@H](C)O3)cc1	-91.1*	.	-0.2	23.2
COc1ccc(C#Cc2ccc3c(c2)O[C@@H](CN(C)S(=O)(=O)c2ccccc2F)[C@@H](C)CN([C@H](C)CO)S3(=O)=O)cc1	-88.3*	-0.1	-2.9	.
C[C@H](CO)N1C[C@H](C)[C@H](CN(C)Cc2ccc(C(=O)Nc3ccccc3N)cc2)Oc2ccc(NC(=O)CCC(F)(F)F)cc2C1=O	-80.6*	.	-1.0	85.5
COc1ccc(CNC(=O)C[C@H]2CC[C@H]3[C@H](COc4ccc(NC(=O)C(C)C)cc4C(=O)N3C)O2)cc1	5.5	.	0.4	23.6
CCCN(C)C[C@@H]1Oc2cc(C#Cc3cccnc3)ccc2S(=O)(=O)N([C@H](C)CO)C[C@@H]1C	-87.7*	1.4	5.8	50.9
C[C@@H]1CN([C@@H](C)CO)C(=O)c2cccc(NC(=O)Nc3ccc(C(F)(F)F)cc3)c2O[C@H]1CN(C)C	8.2	-0.2	-1.3	.
C[C@@H]1CN([C@H](C)CO)C(=O)c2cccc(NC(=O)Nc3ccccc3)c2O[C@@H]1CN(C)Cc1ccc(Cl)c(Cl)c1	-85.9*	.	-0.8	66.0
C[C@H](CO)N1C[C@H](C)[C@H](CN(C)S(=O)(=O)c2cccs2)Oc2ncc(-c3cccc(F)c3)cc2C1=O	-42.6	0.5	-0.6	62.7
CCCN(C)C[C@H]1OCCCC[C@H](C)Oc2ccc(NS(=O)(=O)c3ccc(F)cc3)cc2C(=O)N([C@@H](C)CO)C[C@@H]1C	-85.0*	2.5	-0.9	71.8
C[C@@H]1CN([C@@H](C)CO)C(=O)c2cccc(NC(=O)CCCCCC(=O)Nc3ccccc3N)c2O[C@H]1CN(C)Cc1ccc(-c2ccccc2)cc1	-90.7*	0.3	-4.7	.

Screening data as filed in PubChem.
